The values that follow come from ChEMBL document CHEMBL4266032, “Methylated Polycyclic Polyprenylated Acylphloroglucinol Derivatives from Hypericum ascyron” (2018).

Structures are written as SMILES.

For the first test, the system named is HepG2. Kind of test: Hepatoprotective activity in human HepG2 cells assessed as inhibition of paracetamol-induced reduction in cell viability at 10 uM pretreated for 1 hr followed by paracetamol addition after 24 hrs by MTT assay relative to control. Type of test: functional.
Conditions: not given
In short, it runs like this:
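HepG2 cells injured with paracetamol; test agents at 10 μM; viability read by MTT and given as % of normal, with protection expressed as % inhibition relative to the paracetamol-only control. Bicyclol at 10 μM served as positive control. Means ± SD, n = 3 (n = 6 for normal and control groups).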
For orientation: Formazan colour is commonly taken as a measure of viable cells.
The term inhibition denotes the relative decrease from the control value, in per cent. Consider `CC(C)=CCC[C@]1(C)[C@@H](CC=C(C)C)C[C@]2(C)C(=O)C3=C(O[C@H](C(C)(C)O)[C@H]3O)[C@@]1(C(=O)c1ccccc1)C2=O`, for which the inhibition at 10 µM was determined as 68.1%. Same read-out and setting: for `CC(C)=CCC[C@]1(C)[C@@H](CC=C(C)C)C[C@]2(C)C(=O)C3=C(O[C@@H](C(C)(C)O)[C@H]3O)[C@@]1(C(=O)c1ccccc1)C2=O` the value was 71.4%; for `CC(C)=CC[C@H]1C[C@]2(C)C(=O)C(C(=O)c3ccccc3)=C3O[C@H](C(C)(C)O)CC[C@@]1(C)[C@]3(CC=C(C)C)C2=O`, 42.9%. Same read-out and setting: the same measure for `CC(C)=CCC[C@]1(C)[C@@H](CC=C(C)C)C[C@@]2(C)C(=O)[C@]1(C(=O)c1ccccc1)C(=O)C1=C2O[C@H](C(C)(C)O)[C@@H]1O`: 30.8%; for `CC(C)=CCC1=C2O[C@H](C(C)(C)O)CC[C@]3(C)[C@@H](CC=C(C)C)C[C@](C)(C1=O)C(=O)[C@]23C(=O)c1ccccc1`: 37.2%.

With `COC(=O)c1cc(OC)c2c(c1-c1c(CO)cc(OC)c3c1OCO3)OCO2` [BICYCLOL], the inhibition at 10 µM was found to be 52.6%.

For another test, the system named is SK-N-SH. Kind of test: Neuroprotective activity against glutamate-induced toxicity in human SK-N-SH cells assessed as cell viability at 10 uM pretreated for 4 hrs followed by glutamate challenge measured after 4 hrs by MTT assay (reference value: 67.7 +/- 1.1%). The test is classed as functional. As to conditions: read-out: Activity.
As for `CC(C)=CCC[C@]1(C)[C@@H](CC=C(C)C)C[C@]2(C)C(=O)C3=C(O[C@H](C(C)(C)O)[C@H]3O)[C@@]1(C(=O)c1ccccc1)C2=O`, the viability at 10 µM came out at 78.2%. Still for that read-out and setting: the same measure for `CC(C)=CCC[C@]1(C)[C@@H](CC=C(C)C)C[C@]2(C)C(=O)C3=C(O[C@H](C(C)(C)O)[C@@H]3O)[C@@]1(C(=O)c1ccccc1)C2=O`: 72.2%; for `CC(C)=CCC[C@]1(C)[C@@H](CC=C(C)C)C[C@@]2(C)C(=O)[C@]1(C(=O)c1ccccc1)C(=O)C1=C2O[C@@H](C(C)(C)O)C1`: 82.9%. Still for that read-out and setting: for `CC(C)=CCC[C@]1(C)[C@@H](CC=C(C)C)C[C@]2(C)C(=O)C3=C(O[C@@H](C(C)(C)O)C3)[C@@]1(C(=O)c1ccccc1)C2=O` the value was 71.8%; for `Oc1ccc(/C=C/c2cc(O)cc(O)c2)cc1` [RESVERATROL], 82.5%.
